Test results from ChEMBL document CHEMBL5058577, “EUbOPEN Chemogenomics Library 2 (Multiplex)” (2022).

Tested on: Fibroblast
Assay: Multiplex assay against human fibroblast
Format: toxicity, cell-based
In short: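 Phenotypes for tubulin, mitochondrial mass and membrane permeability are expressed as per cents of healthy-nucleus cells. Cells were stained live at seeding with Hoechst33342, BioTracker Green Microtubule Cytoskeleton Dye, MitoTracker Red and Annexin V Alexa Fluor 680, then imaged after compound addition on a CQ1 microscope at 37°C and 5% CO2. Machine-learning gating in CellPathfinder separated Hoechst high-intensity objects from normal cells, divided normal cells by nuclear state (healthy, pyknosed, fragmented) and divided pyknosed cells into mitotic or apoptotic.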

[1] = 12 h, 1 µM, compound concentration 1 uM, replicate 1
[2] = 12 h, 1 µM, compound concentration 1 uM, replicate 2
[3] = 12 h, 10 µM, compound concentration 10 uM, replicate 1
[4] = 12 h, 10 µM, compound concentration 10 uM, replicate 2
[5] = 24 h, 1 µM, compound concentration 1 uM, replicate 1
[6] = 24 h, 1 µM, compound concentration 1 uM, replicate 2
[7] = 24 h, 10 µM, compound concentration 10 uM, replicate 1
[8] = 24 h, 10 µM, compound concentration 10 uM, replicate 2
[9] = 48 h, 1 µM, compound concentration 1 uM, replicate 1
[10] = 48 h, 1 µM, compound concentration 1 uM, replicate 2
[11] = 48 h, 10 µM, compound concentration 10 uM, replicate 1
[12] = 48 h, 10 µM, compound concentration 10 uM, replicate 2

COc1ccc2c(c1)C(C(=O)N(Cc1ccc(N(C)C)cc1)c1ccc(C(C)C)cc1)CCC2.Cl (configuration not stated)
Population Apoptotic (%) [1]: 57% | Population Fragmented Nuclei (%) [1]: 15% | Population Healthy Nuclei (%) [1]: 72% | Population Hoechst High Intensity Objects (%) [1]: 1% | Population Membrane Permeable-Phenotype (%) [1]: 1% | Population Mitochondria Different-Phenotype (%) [1]: 7% | Population Mitotic Cells (%) [1]: 42% | Population Normal (%) [1]: 98% | Population Pyknosed Nuclei (%) [1]: 11% | Population Tubulin-Different-Phenotype (%) [1]: 22% | Total Cell Count [1]: 163 | Population Apoptotic (%) [2]: 45% | Population Fragmented Nuclei (%) [2]: 20% | Population Healthy Nuclei (%) [2]: 55% | Population Hoechst High Intensity Objects (%) [2]: 5% | Population Membrane Permeable-Phenotype (%) [2]: 5% | Population Mitochondria Different-Phenotype (%) [2]: 15% | Population Mitotic Cells (%) [2]: 54% | Population Normal (%) [2]: 94% | Population Pyknosed Nuclei (%) [2]: 23% | Population Tubulin-Different-Phenotype (%) [2]: 57% | Total Cell Count [2]: 138 | Population Apoptotic (%) [3]: 58% | Population Fragmented Nuclei (%) [3]: 17% | Population Healthy Nuclei (%) [3]: 69% | Population Hoechst High Intensity Objects (%) [3]: 1% | Population Membrane Permeable-Phenotype (%) [3]: 0% | Population Mitochondria Different-Phenotype (%) [3]: 12% | Population Mitotic Cells (%) [3]: 41% | Population Normal (%) [3]: 98% | Population Pyknosed Nuclei (%) [3]: 13% | Population Tubulin-Different-Phenotype (%) [3]: 67% | Total Cell Count [3]: 181 | Population Apoptotic (%) [4]: 53% | Population Fragmented Nuclei (%) [4]: 38% | Population Healthy Nuclei (%) [4]: 51% | Population Hoechst High Intensity Objects (%) [4]: 2% | Population Membrane Permeable-Phenotype (%) [4]: 6% | Population Mitochondria Different-Phenotype (%) [4]: 14% | Population Mitotic Cells (%) [4]: 46% | Population Normal (%) [4]: 97% | Population Pyknosed Nuclei (%) [4]: 10% | Population Tubulin-Different-Phenotype (%) [4]: 77% | Total Cell Count [4]: 148 | Population Apoptotic (%) [5]: 55% | Population Fragmented Nuclei (%) [5]: 11% | Population Healthy Nuclei (%) [5]: 77% | Population Hoechst High Intensity Objects (%) [5]: 1% | Population Membrane Permeable-Phenotype (%) [5]: 0% | Population Mitochondria Different-Phenotype (%) [5]: 5% | Population Mitotic Cells (%) [5]: 44% | Population Normal (%) [5]: 98% | Population Pyknosed Nuclei (%) [5]: 11% | Population Tubulin-Different-Phenotype (%) [5]: 25% | Total Cell Count [5]: 156 | Population Fragmented Nuclei (%) [6]: 19% | Population Healthy Nuclei (%) [6]: 59% | Population Hoechst High Intensity Objects (%) [6]: 3% | Population Membrane Permeable-Phenotype (%) [6]: 2% | Population Mitochondria Different-Phenotype (%) [6]: 11% | Population Normal (%) [6]: 96% | Population Pyknosed Nuclei (%) [6]: 20% | Population Tubulin-Different-Phenotype (%) [6]: 41% | Total Cell Count [6]: 136 | Population Apoptotic (%) [7]: 50% | Population Fragmented Nuclei (%) [7]: 17% | Population Healthy Nuclei (%) [7]: 72% | Population Hoechst High Intensity Objects (%) [7]: 3% | Population Membrane Permeable-Phenotype (%) [7]: 0% | Population Mitochondria Different-Phenotype (%) [7]: 15% | Population Mitotic Cells (%) [7]: 50% | Population Normal (%) [7]: 96% | Population Pyknosed Nuclei (%) [7]: 10% | Population Tubulin-Different-Phenotype (%) [7]: 63% | Total Cell Count [7]: 180 | Population Apoptotic (%) [8]: 42% | Population Fragmented Nuclei (%) [8]: 39% | Population Healthy Nuclei (%) [8]: 55% | Population Hoechst High Intensity Objects (%) [8]: 2% | Population Membrane Permeable-Phenotype (%) [8]: 2% | Population Mitochondria Different-Phenotype (%) [8]: 12% | Population Mitotic Cells (%) [8]: 57% | Population Normal (%) [8]: 97% | Population Pyknosed Nuclei (%) [8]: 4% | Population Tubulin-Different-Phenotype (%) [8]: 85% | Total Cell Count [8]: 148 | Population Apoptotic (%) [9]: 66% | Population Fragmented Nuclei (%) [9]: 17% | Population Healthy Nuclei (%) [9]: 75% | Population Hoechst High Intensity Objects (%) [9]: 1% | Population Membrane Permeable-Phenotype (%) [9]: 1% | Population Mitochondria Different-Phenotype (%) [9]: 3% | Population Mitotic Cells (%) [9]: 33% | Population Normal (%) [9]: 98% | Population Pyknosed Nuclei (%) [9]: 6% | Population Tubulin-Different-Phenotype (%) [9]: 27% | Total Cell Count [9]: 180 | Population Apoptotic (%) [10]: 52% | Population Fragmented Nuclei (%) [10]: 26% | Population Healthy Nuclei (%) [10]: 61% | Population Membrane Permeable-Phenotype (%) [10]: 5% | Population Mitochondria Different-Phenotype (%) [10]: 13% | Population Mitotic Cells (%) [10]: 47% | Population Pyknosed Nuclei (%) [10]: 12% | Population Tubulin-Different-Phenotype (%) [10]: 46% | Total Cell Count [10]: 152 | Population Apoptotic (%) [11]: 71% | Population Fragmented Nuclei (%) [11]: 21% | Population Healthy Nuclei (%) [11]: 71% | Population Hoechst High Intensity Objects (%) [11]: 4% | Population Membrane Permeable-Phenotype (%) [11]: 0% | Population Mitochondria Different-Phenotype (%) [11]: 8% | Population Mitotic Cells (%) [11]: 28% | Population Normal (%) [11]: 95% | Population Pyknosed Nuclei (%) [11]: 7% | Population Tubulin-Different-Phenotype (%) [11]: 71% | Total Cell Count [11]: 203 | Population Apoptotic (%) [12]: 75% | Population Fragmented Nuclei (%) [12]: 45% | Population Healthy Nuclei (%) [12]: 52% | Population Hoechst High Intensity Objects (%) [12]: 0% | Population Membrane Permeable-Phenotype (%) [12]: 3% | Population Mitotic Cells (%) [12]: 25% | Population Normal (%) [12]: 99% | Population Pyknosed Nuclei (%) [12]: 2% | Population Tubulin-Different-Phenotype (%) [12]: 81% | Total Cell Count [12]: 174
